# From ChEMBL document CHEMBL4808187, “Antiarrhythmic Hit to Lead Refinement in a Dish Using Patient-Derived iPSC Cardiomyocytes” (J Med Chem, 2021)
# Calls of active or inactive are those of the source. The calls are words filed in the database; no cut-off is given here.
# Test system: not listed separately
# Test: Metabolic stability in human liver S9 fraction assessed as compound remaining at 50 uM after 1 hr by HPLC method
# Format: ADME, subcellular
# Details: read-out: Stabilty
# How it was run: (§1)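 Human liver microsomes (0.4–0.5 mg protein) or S-9 (1 mg) with 50 μM compound in 50 mM potassium phosphate pH 7.4 plus NADPH-generating system, 37 °C shaking for 0, 7, 15, 30, 60 min; stopped with cold acetonitrile; HPLC C18, isocratic water/acetonitrile with 0.05% TFA, UV 275.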
row,Structure (SMILES),"remaining at 1 h, 50 µM"
1,Cc1cccc(C)c1OC[C@H](C)N [(S)-MEXILETINE],> 95%
2,Cc1cccc(C)c1OC[C@@H](C)N [(R)-MEXILETINE],> 95%
3,Cc1ccccc1OC[C@@H](N)c1ccccc1.Cl,> 95%

# Test system: not listed separately
# Test: Inhibition of sodium channel (unknown origin) expressed in HEK cells assessed as reduction in late inward sodium current by automated patch clamp method
# Format: cell-based
# Details: Homo sapiens, HEK293
row,Structure (SMILES),IC50
1,COCCNC(COc1cc(C)cc(C)c1)c1ccccc1.Cl (centres undefined),0.753 µM
2,Cc1cccc(C)c1OCC(N)C(C)(C)C.Cl (centres undefined),11.4 µM
3,Cl.OCCNC(COc1cc(C(F)(F)F)cc(C(F)(F)F)c1)c1ccccc1 (centres undefined),1.02 µM
4,Cc1cc(C)cc(OCC(C)N)c1.Cl (centres undefined),17.3 µM

# Species: Homo sapiens
# Test: Selectivity index, ratio of IC50 for potassium channel (unknown origin) expressed in CHO cells assessed as reduction in potassium current to IC50 for sodium channel (unknown origin) expressed in HEK cells assessed as reduction in late inward sodium current
# Details: not given
row,Structure (SMILES),Ratio IC50
1,COCCNC(COc1cc(C)cc(C)c1)c1ccccc1.Cl (centres undefined),6.8
2,Cc1cccc(C)c1OCC(N)C(C)(C)C.Cl (centres undefined),2.42
3,Cl.OCCNC(COc1cc(C(F)(F)F)cc(C(F)(F)F)c1)c1ccccc1 (centres undefined),16.5
4,Cc1cc(C)cc(OCC(C)N)c1.Cl (centres undefined),2.84

# Test system: not listed separately
# Test: Metabolic stability in human liver microsomes assessed as half life at 50 uM measured upto 60 mins by HPLC method
# Format: ADME, Microsome
# Details: not given
# How it was run: as §1
row,Structure (SMILES),half-life at 50 µM
1,Cc1ccccc1OC[C@@H](N)c1ccccc1.Cl,2.27 h

# Test system: not listed separately
# Test: Inhibition of sodium channel (unknown origin) expressed in HEK cells assessed as reduction in peak sodium current by automated patch clamp method
# Format: cell-based
# Details: Homo sapiens, HEK293
row,Structure (SMILES),IC50
1,COCCNC(COc1cc(C)cc(C)c1)c1ccccc1.Cl (centres undefined),38 µM
2,Cc1cccc(C)c1OC[C@H](C)N [(S)-MEXILETINE],128 µM
3,Cc1cccc(C)c1OC[C@@H](C)N [(R)-MEXILETINE],129 µM
4,Cc1cccc(C)c1OCC(N)C(C)(C)C.Cl (centres undefined),91.4 µM
5,Cl.OCCNC(COc1cc(C(F)(F)F)cc(C(F)(F)F)c1)c1ccccc1 (centres undefined),45.1 µM
6,Cc1cc(C)cc(OCC(C)N)c1.Cl (centres undefined),154 µM

# Test system: not listed separately
# Test: Antiarrhythmic activity in hiPSC-CMs assessed as fold prolongation of action potential relative to control
# Details: human, ipsc-cm
row,Structure (SMILES),Activity
1,COCCNC(COc1cc(C)cc(C)c1)c1ccccc1.Cl (centres undefined),Not Active
2,Cl.OCCNC(COc1cc(C(F)(F)F)cc(C(F)(F)F)c1)c1ccccc1 (centres undefined),Not Active

# Test system: not listed separately
# Test: Inhibition of potassium channel (unknown origin) expressed in CHO cells assessed as reduction in potassium current by automated patch clamp method
# Format: cell-based
# Details: not given
row,Structure (SMILES),IC50
1,COCCNC(COc1cc(C)cc(C)c1)c1ccccc1.Cl (centres undefined),5.1 µM
2,Cc1cccc(C)c1OC[C@H](C)N [(S)-MEXILETINE],54.3 µM
3,Cc1cccc(C)c1OC[C@@H](C)N [(R)-MEXILETINE],84 µM
4,Cc1cccc(C)c1OCC(N)C(C)(C)C.Cl (centres undefined),27.6 µM
5,Cl.OCCNC(COc1cc(C(F)(F)F)cc(C(F)(F)F)c1)c1ccccc1 (centres undefined),16.8 µM
6,Cc1cc(C)cc(OCC(C)N)c1.Cl (centres undefined),49.3 µM

# Test system: not listed separately
# Test: (§2) Antiarrhythmic activity in patient-derived hiPSC-CMs carrying LQT3 mutation assessed as shortening dose of action potential
# Format: functional, Homo sapiens, iPSC-CM
# Details: not given
row,Structure (SMILES),Activity
1,Cc1cccc(C)c1OC[C@H](C)N [(S)-MEXILETINE],22 µM
2,Cc1cccc(C)c1OC[C@@H](C)N [(R)-MEXILETINE],7.4 µM
3,Cc1cccc(C)c1OCC(N)C(C)(C)C.Cl (centres undefined),2.5 µM
4,Cl.OCCNC(COc1cc(C(F)(F)F)cc(C(F)(F)F)c1)c1ccccc1 (centres undefined),7.4 µM
5,Cc1cc(C)cc(OCC(C)N)c1.Cl (centres undefined),66 µM

# Test system: iPSC-CM
# Test: as §2
# Format: functional
# Details: Homo sapiens
row,Structure (SMILES),Activity
1,COCCNC(COc1cc(C)cc(C)c1)c1ccccc1.Cl (centres undefined),inactive

# Test system: not listed separately
# Test: Antiarrhythmic activity in hiPSC-CMs assessed as dose for induction of early after depolarizations
# Details: human, ipsc-cm
row,Structure (SMILES),Activity
1,COCCNC(COc1cc(C)cc(C)c1)c1ccccc1.Cl (centres undefined),Not Active
2,Cc1cccc(C)c1OC[C@H](C)N [(S)-MEXILETINE],200 µM
3,Cc1cccc(C)c1OC[C@@H](C)N [(R)-MEXILETINE],200 µM
4,Cc1cccc(C)c1OCC(N)C(C)(C)C.Cl (centres undefined),7.4 µM
5,Cl.OCCNC(COc1cc(C(F)(F)F)cc(C(F)(F)F)c1)c1ccccc1 (centres undefined),Not Active
6,Cc1cc(C)cc(OCC(C)N)c1.Cl (centres undefined),Not Active

# Test system: not listed separately
# Test: (§3) Antiarrhythmic activity in patient-derived hiPSC-CMs carrying LQT3 mutation assessed as cessation dose for cell beating
# Format: functional, Homo sapiens, iPSC-CM
# Details: not given
row,Structure (SMILES),Activity
1,COCCNC(COc1cc(C)cc(C)c1)c1ccccc1.Cl (centres undefined),200 µM
2,Cc1cccc(C)c1OCC(N)C(C)(C)C.Cl (centres undefined),22 µM
3,Cl.OCCNC(COc1cc(C(F)(F)F)cc(C(F)(F)F)c1)c1ccccc1 (centres undefined),22 µM
4,Cc1cc(C)cc(OCC(C)N)c1.Cl (centres undefined),200 µM

# Test system: iPSC-CM
# Test: as §3
# Format: functional
# Details: Homo sapiens
row,Structure (SMILES),Activity
1,Cc1cccc(C)c1OC[C@H](C)N [(S)-MEXILETINE],inactive
2,Cc1cccc(C)c1OC[C@@H](C)N [(R)-MEXILETINE],inactive

# Test system: not listed separately
# Test: Antiarrhythmic activity in hiPSC-CMs assessed as cessation dose of cell beating
# Details: human, ipsc-cm
row,Structure (SMILES),Activity
1,COCCNC(COc1cc(C)cc(C)c1)c1ccccc1.Cl (centres undefined),200 µM
2,Cc1cccc(C)c1OC[C@H](C)N [(S)-MEXILETINE],Not Active
3,Cc1cccc(C)c1OC[C@@H](C)N [(R)-MEXILETINE],Not Active
4,Cc1cccc(C)c1OCC(N)C(C)(C)C.Cl (centres undefined),Not Active
5,Cl.OCCNC(COc1cc(C(F)(F)F)cc(C(F)(F)F)c1)c1ccccc1 (centres undefined),66 µM
6,Cc1cc(C)cc(OCC(C)N)c1.Cl (centres undefined),Not Active

# Test system: not listed separately
# Test: Antiarrhythmic activity in patient-derived hiPSC-CMs carrying LQT3 mutation assessed as shortening of action potential duration
# Format: functional, Homo sapiens
# Details: ipsc-cm
row,Structure (SMILES),EC50
1,COCCNC(COc1cc(C)cc(C)c1)c1ccccc1.Cl (centres undefined),Not Active
2,Cl.OCCNC(COc1cc(C(F)(F)F)cc(C(F)(F)F)c1)c1ccccc1 (centres undefined),Not Active

# Same assay, conditions: ipsc-cm; read-out: EC50
row,Structure (SMILES),EC50
1,Cc1cccc(C)c1OC[C@H](C)N [(S)-MEXILETINE],0.8 µM
2,Cc1cccc(C)c1OC[C@@H](C)N [(R)-MEXILETINE],0.96 µM
3,Cc1cccc(C)c1OCC(N)C(C)(C)C.Cl (centres undefined),< 0.8 µM
4,Cc1cc(C)cc(OCC(C)N)c1.Cl (centres undefined),4.5 µM

# Test system: not listed separately
# Test: Metabolic stability in human liver microsomes assessed as compound remaining at 50 uM after 1 hr by HPLC method
# Format: ADME, Microsome
# Details: read-out: Stabilty
# How it was run: as §1
row,Structure (SMILES),"remaining at 1 h, 50 µM"
1,Cc1cccc(C)c1OC[C@H](C)N [(S)-MEXILETINE],> 95%
2,Cc1cccc(C)c1OC[C@@H](C)N [(R)-MEXILETINE],> 95%

# Test system: not listed separately
# Test: (§4) Antiarrhythmic activity in patient-derived hiPSC-CMs carrying LQT3 mutation assessed as fold shortening of action potential duration relative to control
# Format: functional, Homo sapiens, iPSC-CM
# Details: not given
row,Structure (SMILES),fold change (FC)
1,Cc1cccc(C)c1OCC(N)C(C)(C)C.Cl (centres undefined),1.182
2,Cl.OCCNC(COc1cc(C(F)(F)F)cc(C(F)(F)F)c1)c1ccccc1 (centres undefined),1.5
3,Cc1cc(C)cc(OCC(C)N)c1.Cl (centres undefined),1.232

# Test system: iPSC-CM
# Test: as §4
# Format: functional
# Details: Homo sapiens
row,Structure (SMILES),fold change (FC)
1,COCCNC(COc1cc(C)cc(C)c1)c1ccccc1.Cl (centres undefined),inactive

# Test system: not listed separately
# Test: Antiarrhythmic activity in hiPSC-CMs assessed as prolongation of action potential
# Parameters: species or system Homo sapiens, iPSC-CM
# Details: Homo sapiens, iPSC-CM; read-out: EC50
row,Structure (SMILES),EC50
1,Cc1cc(C)cc(OCC(C)N)c1.Cl (centres undefined),7.7 µM

# Same assay, conditions: ipsc-cm
row,Structure (SMILES),EC50
1,Cc1cccc(C)c1OCC(N)C(C)(C)C.Cl (centres undefined),Not Active
